Experimental data as given in article PMC5497724 (Cancer Science, 2017).

How the values were obtained:
[1] = rats, given orally; cited from earlier work
[2] = SCID mice, 4.4 mg/kg i.v.; 40% ethanol, 5% PEG 400, 55% normal saline; cited from earlier work
HT1080 cells = test: Western blot analysis of PI3K pathway and histone acetylation; type: cell-based, human; conditions: 3 h
How it was run: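 HT1080 cells in RPMI-1640 with 10% FBS were handled as in the proliferation assay: 8 × 10³ cells seeded, 24 h at 37°C. Cells were treated 3 h with test compound (in DMSO) at various concentrations. Reference treatments were 2.5 μM SAHA, 1 μM GDC-0941 or both. Western blots probed phospho-AKT (Ser473, Thr308), AKT, phospho-S6, S6, acetyl-histone H3 and β-actin.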

## C/C=C1\NC(=O)[C@H]2CSSCC/C=C/[C@H](CC(=O)N[C@H](C(C)C)C(=O)N2)OC(=O)[C@H](C(C)C)NC1=O [FK228, Romidepsin]
[1]
  drug levels after oral dosing vs i.v.: lower and more erratic drug levels than i.v. treatment
[2]
  AUC: 1123 ng·h/mL

## CS(=O)(=O)N1CCN(Cc2cc3nc(-c4cccc5[nH]ncc45)nc(N4CCOCC4)c3s2)CC1 [GDC0941]
HT1080 cells
  phosphorylation of AKT and S6 (Western blot): inhibited the phosphorylation of AKT and S6 ribosomal protein

## O=C(CCCCCCC(=O)Nc1ccccc1)NO [SAHA, Suberoylanilidehydroxamic acid]
HT1080 cells
  acetylation of histone H3 (Western blot): promoted acetylation of histone H3
